Calls of active or inactive are those of the source. No cut-off for these calls is given here.
What was measured:
[1] = molecular target: T1, Tyrosine-protein phosphatase non-receptor type 22 (Homo sapiens, UniProt Q9Y2R2); experiment: Inhibition of LYP (unknown origin) at 25 uM using pNPP as substrate relative to control
T1 sequence (Q9Y2R2 whole entry): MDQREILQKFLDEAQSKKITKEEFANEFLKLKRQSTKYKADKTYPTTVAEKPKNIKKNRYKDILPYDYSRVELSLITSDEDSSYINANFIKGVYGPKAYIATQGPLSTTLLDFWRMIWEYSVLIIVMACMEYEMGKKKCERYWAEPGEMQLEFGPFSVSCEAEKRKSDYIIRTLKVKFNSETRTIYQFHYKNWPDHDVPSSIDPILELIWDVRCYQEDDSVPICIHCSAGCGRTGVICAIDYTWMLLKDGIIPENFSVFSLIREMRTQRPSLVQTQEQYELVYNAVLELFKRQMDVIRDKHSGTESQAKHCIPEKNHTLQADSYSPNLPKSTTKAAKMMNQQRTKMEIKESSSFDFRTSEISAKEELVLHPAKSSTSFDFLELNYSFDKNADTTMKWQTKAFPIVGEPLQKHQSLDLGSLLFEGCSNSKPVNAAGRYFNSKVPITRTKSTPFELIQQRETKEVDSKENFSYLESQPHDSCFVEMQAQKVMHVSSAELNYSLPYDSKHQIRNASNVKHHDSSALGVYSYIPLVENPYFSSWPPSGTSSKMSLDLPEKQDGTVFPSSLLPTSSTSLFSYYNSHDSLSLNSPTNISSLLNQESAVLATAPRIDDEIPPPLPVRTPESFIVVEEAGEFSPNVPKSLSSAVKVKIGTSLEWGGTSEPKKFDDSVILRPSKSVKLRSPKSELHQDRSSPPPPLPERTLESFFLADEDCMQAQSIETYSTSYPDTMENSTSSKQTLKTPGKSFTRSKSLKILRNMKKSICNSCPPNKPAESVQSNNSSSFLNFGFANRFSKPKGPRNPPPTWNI

[2] = molecular target: T1, Tyrosine-protein phosphatase non-receptor type 22; experiment: Inhibition of LYP (unknown origin) using pNPP as substrate
[3] = molecular target: T2, Tyrosine-protein phosphatase non-receptor type 12 (Homo sapiens, UniProt Q05209); experiment: Inhibition of PTP-PEST (unknown origin)
T2 sequence (Q05209 whole entry): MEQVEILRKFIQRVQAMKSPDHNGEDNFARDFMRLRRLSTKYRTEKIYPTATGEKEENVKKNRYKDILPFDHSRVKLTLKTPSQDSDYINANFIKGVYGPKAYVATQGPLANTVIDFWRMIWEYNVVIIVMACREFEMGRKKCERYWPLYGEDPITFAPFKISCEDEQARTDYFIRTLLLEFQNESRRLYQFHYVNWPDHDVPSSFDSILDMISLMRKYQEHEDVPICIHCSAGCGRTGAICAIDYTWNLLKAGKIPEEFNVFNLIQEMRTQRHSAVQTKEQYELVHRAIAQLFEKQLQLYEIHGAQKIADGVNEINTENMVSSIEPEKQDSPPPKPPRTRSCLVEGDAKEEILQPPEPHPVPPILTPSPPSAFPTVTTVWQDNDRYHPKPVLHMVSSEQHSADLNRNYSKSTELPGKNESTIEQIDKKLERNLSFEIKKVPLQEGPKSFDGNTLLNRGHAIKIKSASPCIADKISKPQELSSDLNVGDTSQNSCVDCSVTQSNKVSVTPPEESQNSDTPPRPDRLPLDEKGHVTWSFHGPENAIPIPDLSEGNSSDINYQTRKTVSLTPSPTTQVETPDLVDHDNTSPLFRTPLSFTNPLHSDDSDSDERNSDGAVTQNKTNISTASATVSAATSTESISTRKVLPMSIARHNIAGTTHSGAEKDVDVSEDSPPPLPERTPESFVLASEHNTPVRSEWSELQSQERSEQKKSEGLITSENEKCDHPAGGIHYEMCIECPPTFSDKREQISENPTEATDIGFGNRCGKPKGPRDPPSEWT
Outline: (§1)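 Inhibition of the PTP panel, run in three independent experiments. Values are the average of the individual means ± SD.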

[4] = molecular target: T3, Tyrosine-protein phosphatase non-receptor type 1 (Homo sapiens, UniProt P18031); experiment: Inhibition of human PTP1B; outline: as §1
T3 sequence (P18031 whole entry): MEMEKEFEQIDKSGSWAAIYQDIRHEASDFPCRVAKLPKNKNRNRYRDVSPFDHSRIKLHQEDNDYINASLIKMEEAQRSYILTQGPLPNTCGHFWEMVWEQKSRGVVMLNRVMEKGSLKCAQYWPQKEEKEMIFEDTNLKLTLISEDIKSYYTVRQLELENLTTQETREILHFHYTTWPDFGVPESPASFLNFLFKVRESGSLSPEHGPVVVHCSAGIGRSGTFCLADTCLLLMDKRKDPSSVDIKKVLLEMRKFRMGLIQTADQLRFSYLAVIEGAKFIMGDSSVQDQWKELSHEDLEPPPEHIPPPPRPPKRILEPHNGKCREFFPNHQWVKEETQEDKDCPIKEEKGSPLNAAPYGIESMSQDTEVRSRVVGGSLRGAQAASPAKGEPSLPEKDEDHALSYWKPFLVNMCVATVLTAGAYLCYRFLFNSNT

[5] = molecular target: T4, Low molecular weight protein-tyrosine phosphatase A (Mycobacterium tuberculosis, UniProt P9WIA1); experiment: Inhibition of Mycobacterium tuberculosis PtpA; outline: as §1
T4 sequence (P9WIA1 whole entry): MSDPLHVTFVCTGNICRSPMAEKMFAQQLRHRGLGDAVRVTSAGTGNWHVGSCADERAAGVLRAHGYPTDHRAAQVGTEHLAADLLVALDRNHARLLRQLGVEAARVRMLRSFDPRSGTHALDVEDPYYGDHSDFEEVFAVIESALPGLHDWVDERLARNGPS

[6] = molecular target: T5, Phosphotyrosine protein phosphatase (Mycobacterium tuberculosis, UniProt A0A045ISB3); experiment: Inhibition of Mycobacterium tuberculosis PtpB; outline: as §1
T5 sequence (A0A045ISB3 whole entry): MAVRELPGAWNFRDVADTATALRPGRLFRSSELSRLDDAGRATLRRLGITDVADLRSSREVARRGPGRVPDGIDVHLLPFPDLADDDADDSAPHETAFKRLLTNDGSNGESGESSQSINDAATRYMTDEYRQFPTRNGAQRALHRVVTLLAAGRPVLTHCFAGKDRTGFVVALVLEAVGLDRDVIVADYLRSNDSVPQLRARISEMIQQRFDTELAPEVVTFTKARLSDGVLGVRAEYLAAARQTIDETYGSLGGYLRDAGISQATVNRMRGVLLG

[7] = molecular target: T1, Tyrosine-protein phosphatase non-receptor type 22; experiment: Competitive inhibition of LYP (unknown origin) assessed as inhibition constant using varying level of pNPP as substrate by Lineweaver-Burk plot analysis
[8] = molecular target: T2, Tyrosine-protein phosphatase non-receptor type 12; experiment: Competitive inhibition of PTP-PEST (unknown origin) assessed as inhibition constant using varying level of pNPP as substrate by Lineweaver-Burk plot analysis
[9] = molecular target: T3, Tyrosine-protein phosphatase non-receptor type 1; experiment: Non-competitive inhibition of human PTP1B assessed as inhibition constant using varying level of pNPP as substrate by Lineweaver-Burk plot analysis
[10] = molecular target: T4, Low molecular weight protein-tyrosine phosphatase A; experiment: Non-competitive inhibition of Mycobacterium tuberculosis PtpA assessed as inhibition constant using varying level of pNPP as substrate by Lineweaver-Burk plot analysis
[11] = molecular target: T5, Phosphotyrosine protein phosphatase; experiment: Competitive inhibition of Mycobacterium tuberculosis PtpB assessed as inhibition constant using varying level of pNPP as substrate by Lineweaver-Burk plot analysis
[12] = molecular target: T6, Tyrosine-protein phosphatase YopH (Yersinia enterocolitica, UniProt P15273); experiment: Inhibition of Yersinia enterocolitica YopH; outline: as §1
[13] = molecular target: T6, Tyrosine-protein phosphatase YopH; experiment: Non-competitive inhibition of Yersinia enterocolitica YopH assessed as inhibition constant using varying level of pNPP as substrate by Lineweaver-Burk plot analysis
[14] = Selectivity index, ratio of IC50 for PTP-PEST (unknown origin) to IC50 for LYP (unknown origin) using pNPP as substrate; details: human
[15] = Selectivity index, ratio of IC50 for human PTP1B to IC50 for LYP (unknown origin) using pNPP as substrate
[16] = Selectivity index, ratio of IC50 for Mycobacterium tuberculosis PtpA to IC50 for LYP (unknown origin) using pNPP as substrate
[17] = Selectivity index, ratio of IC50 for Mycobacterium tuberculosis PtpB to IC50 for LYP (unknown origin) using pNPP as substrate
[18] = Selectivity index, ratio of IC50 for Yersinia enterocolitica YopH to IC50 for LYP (unknown origin) using pNPP as substrate
[19] = molecular target: T1, Tyrosine-protein phosphatase non-receptor type 22; experiment: Reversible inhibition of LYP (unknown origin) assessed as enzyme recovery activity by dilution assay relative to control; set-up: scale not given: the % may be the effect or the level left
Outline: (§2)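 Reversibility tested by preincubation and dilution: enzyme preincubated with inhibitor, then diluted, and recovered phosphatase activity expressed as a percentage of control.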

[20] = molecular target: T2, Tyrosine-protein phosphatase non-receptor type 12; experiment: Reversible inhibition of PTP-PEST (unknown origin) assessed as enzyme recovery activity by dilution assay relative to control; set-up: scale not given: the % may be the effect or the level left; outline: as §2
[21] = molecular target: T7, Low molecular weight protein-tyrosine phosphatase A (Mycobacterium tuberculosis) (UniProt P9WIA1); experiment: Reversible inhibition of Mycobacterium tuberculosis PtpA assessed as enzyme recovery activity by dilution assay relative to control; set-up: scale not given: the % may be the effect or the level left; outline: as §2
T7 sequence (whole entry): T4 sequence (P9WIA1 whole entry)

[22] = molecular target: T8, Phosphotyrosine protein phosphatase (Mycobacterium tuberculosis) (UniProt A0A045ISB3); experiment: Reversible inhibition of Mycobacterium tuberculosis PtpB assessed as enzyme recovery activity by dilution assay relative to control; set-up: scale not given: the % may be the effect or the level left; outline: as §2
T8 sequence (whole entry): T5 sequence (A0A045ISB3 whole entry)

[23] = molecular target: T3, Tyrosine-protein phosphatase non-receptor type 1; experiment: Reversible inhibition of human PTP1B assessed as enzyme recovery activity by dilution assay relative to control; set-up: scale not given: the % may be the effect or the level left; outline: as §2
[24] = molecular target: Tyrosine-protein phosphatase YopH (Yersinia enterocolitica) (UniProt P15273); experiment: Irreversible inhibition of Yersinia enterocolitica YopH assessed as enzyme recovery activity by dilution assay relative to control; set-up: scale not given: the % may be the effect or the level left; outline: as §2
[25] = molecular target: Tyrosine-protein phosphatase YopH (Yersinia enterocolitica) (UniProt P15273); experiment: Potency index, ratio of chicoric-acid IC50 to test compound IC50 for inhibition of Yersinia enterocolitica YopH
[26] = molecular target: Tyrosine-protein phosphatase YopH (Yersinia enterocolitica) (UniProt P15273); experiment: Binding affinity of Yersinia enterocolitica YopH assessed as structural changes in protein by measuring emission spectra by fluorescence assay
Outline: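 Intrinsic fluorescence emission spectrum of YopH (λmax 328 nm) recorded in the presence of ligand; quenching and any shift in λmax monitored as the read-out for structural change.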

[27] = molecular target: Tyrosine-protein phosphatase YopH (Yersinia enterocolitica) (UniProt P15273); experiment: Binding affinity of Yersinia enterocolitica YopH assessed as protein stabilization by measuring change in melting temperature by thermal denaturation assay
Outline: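 YopH thermal denaturation profile recorded with and without ligand at 50 µM; melting temperature (Tm) compared between the two.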

[28] = test system: Yersinia enterocolitica; experiment: Antibacterial activity against Yersinia enterocolitica assessed as inhibition of bacterial growth at 8 to 250 uM after 48 hrs relative to control; type: functional

Tyrosine-protein phosphatase YopH (Yersinia enterocolitica), sequence (P15273 whole entry): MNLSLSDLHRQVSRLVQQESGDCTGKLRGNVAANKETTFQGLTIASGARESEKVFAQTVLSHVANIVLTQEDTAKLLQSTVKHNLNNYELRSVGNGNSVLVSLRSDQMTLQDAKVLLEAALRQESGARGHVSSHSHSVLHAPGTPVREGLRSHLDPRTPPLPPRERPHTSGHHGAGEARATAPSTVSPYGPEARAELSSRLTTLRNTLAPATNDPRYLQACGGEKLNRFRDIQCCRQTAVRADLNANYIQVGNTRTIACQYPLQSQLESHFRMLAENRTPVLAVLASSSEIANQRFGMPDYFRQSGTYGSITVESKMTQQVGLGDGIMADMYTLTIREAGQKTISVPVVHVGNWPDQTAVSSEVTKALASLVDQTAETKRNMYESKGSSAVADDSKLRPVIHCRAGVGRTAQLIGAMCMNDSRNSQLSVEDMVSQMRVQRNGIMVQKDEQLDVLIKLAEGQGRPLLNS
T6 sequence (P15273 whole entry): as above

## O=C(O)c1ccc(/C=C/C(=O)c2cccc([N+](=O)[O-])c2)cc1
[1]
  inhibition at 25 µM: 57.9%
[2]
  IC50: 11500 nM
[3]
  IC50: 10900 nM
[4]
  IC50: 3200 nM
[5]
  IC50: 3000 nM
[6]
  IC50: 2300 nM
[7]
  Ki: 1900 nM
[8]
  Ki: 1000 nM
[9]
  Ki: 1400 nM
[10]
  Ki: 800 nM
[11]
  Ki: 400 nM
[12]
  IC50: 2600 nM
[13]
  Ki: 1000 nM
[14]
  Ratio IC50: 0.94
[15]
  Ratio IC50: 0.28
[16]
  Ratio IC50: 0.26
[17]
  Ratio IC50: 0.19
[18]
  Ratio IC50: 0.22
[19]
  Activity: 76%
[20]
  Activity: 71%
[21]
  Activity: 76%
[22]
  Activity: 81%
[23]
  Activity: 45%
[24]
  Activity: 10%
[25]
  Ratio IC50: 145
[26]
  Activity: inactive
[27]
  ΔTm: 1.5 °C
[28]
  inhibition (INH): 20%

## COc1ccc(C(=O)/C=C/c2ccc(C(=O)O)cc2)c(OC)c1
[1]
  inhibition at 25 µM: 3.9%

## COc1cc(OC)cc(C(=O)/C=C/c2ccc(C(=O)O)cc2)c1
[1]
  inhibition at 25 µM: 4.6%

## COc1ccc(C(=O)/C=C/c2ccc(C(=O)O)cc2)cc1
[1]
  inhibition at 25 µM: 8.4%

## O=C(O)c1ccc(/C=C/C(=O)n2ccnc2)cc1
[1]
  inhibition at 25 µM: 25.7%

## O=C(O)c1ccc(/C=C/C(=O)c2ccccc2O)cc1
[1]
  inhibition at 25 µM: 11.7%

## O=C1COc2ccc(C(=O)/C=C/c3ccc(C(=O)O)cc3)cc2N1
[1]
  inhibition at 25 µM: 33.2%

## COc1ccccc1C(=O)/C=C/c1ccc(C(=O)O)cc1
[1]
  inhibition at 25 µM: 13%

## O=C(O)c1ccc(/C=C/C(=O)c2ccccc2)cc1
[1]
  inhibition at 25 µM: 4.2%

Reference: ChEMBL document CHEMBL4622949, “A chalcone derivative binds a putative allosteric site of YopH: Inhibition of a virulence factor of Yersinia” (Bioorg Med Chem Lett, 2020)
